Assay results as given in ChEMBL document CHEMBL4028907, “Semisynthesis and Biological Evaluation of Xanthone Amphiphilics as Selective, Highly Potent Antifungal Agents to Combat Fungal Resistance” (J Med Chem, 2017).
In brackets after ≈: the same amount, converted by molar mass. Activity calls are given as the source filed them. The calls are words filed in the database; no cut-off is given here.

Assays:
Candida albicans [1] = test: Antifungal activity against Candida albicans ATCC24433 after 24 hrs by two fold serial dilution method; assay type: functional; conditions: ATCC24433, 24 h
In short: (§1)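 Candida grown on Sabouraud dextrose agar at 35 °C for 24 h, adjusted to ~5×10^3 CFU/mL. Two-fold dilutions from 100 to 0.78 μg/mL in Sabouraud dextrose broth, incubated at 35 °C for 24 h. MIC is the lowest concentration inhibiting growth by eye and by OD600. CLSI-based with minor modifications.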

Fusarium solani [2] = test: Antifungal activity against Fusarium solani MYA3636 after 48 hrs by two fold serial dilution method; assay type: functional; conditions: MYA3636, 48 h
In short: (§2)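 Moulds grown on potato dextrose agar, 30 °C, 4 days; inoculum adjusted to about 5×10^3 CFU/mL. Two-fold serial dilutions in RPMI-1640 broth, 100 to 0.78 μg/mL final, mixed with equal volume of cell suspension; incubated 30 °C, 48 h. MIC = lowest concentration inhibiting growth, judged visually and by OD530.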

Aspergillus fumigatus [3] = test: Antifungal activity against Aspergillus fumigatus TCC 90906 after 48 hrs by two fold serial dilution method; assay type: functional; conditions: TCC 90906, 48 h; in short: as §2
Aspergillus flavus [4] = test: Antifungal activity against Aspergillus flavus TCC MYA3631 after 48 hrs by two fold serial dilution method; assay type: functional; conditions: TCC MYA3631, 48 h; in short: as §2
Aspergillus fumigatus [5] = test: Antifungal activity against Aspergillus fumigatus TCC MYA3626 after 48 hrs by two fold serial dilution method; assay type: functional; conditions: TCC MYA3626, 48 h; in short: as §2
Candida albicans [6] = test: Antifungal activity against Candida albicans ATCC 10231 after 24 hrs by two fold serial dilution method; assay type: functional; conditions: ATCC 10231, 24 h; in short: as §1
Candida albicans [7] = test: Antifungal activity against Candida albicans DF1976R after 24 hrs by two fold serial dilution method; assay type: functional; in short: as §1
Candida albicans [8] = test: Antifungal activity against Candida albicans ATCC11651 after 24 hrs by two fold serial dilution method; assay type: functional; conditions: ATCC11651, 24 h; in short: as §1
Fusarium solani [9] = test: Antifungal activity against Fusarium solani 52628 after 48 hrs by two fold serial dilution method; assay type: functional; conditions: Fusarium solani, 52628, 48 h; in short: as §2
Aspergillus brasiliensis = test: Antifungal activity against Aspergillus brasiliensis TCC16404 after 48 hrs by two fold serial dilution method; assay type: functional; conditions: TCC16404, 48 h; in short: as §2
Fusarium solani [10] = test: Antifungal activity against Fusarium solani 62877 after 48 hrs by two fold serial dilution method; assay type: functional; conditions: Fusarium solani, 62877, 48 h; in short: as §2
Aspergillus flavus [11] = test: Antifungal activity against Aspergillus flavus TCC 204304 after 48 hrs by two fold serial dilution method; assay type: functional; conditions: TCC 204304, 48 h; in short: as §2
Fusarium solani [12] = test: Antifungal activity against Fusarium solani 46492 after 48 hrs by two fold serial dilution method; assay type: functional; conditions: Fusarium solani, 46492, 48 h; in short: as §2
Candida albicans [13] = test: Antifungal activity against drug resistant Candida albicans DF2672R after 24 hrs by two fold serial dilution method; assay type: functional; in short: as §1
Fusarium oxysporum [14] = test: Antifungal activity against Fusarium oxysporum 64530 after 48 hrs by two fold serial dilution method; assay type: functional; conditions: Fusarium oxysporum, 64530, 48 h; in short: as §2
Fusarium oxysporum [15] = test: Antifungal activity against Fusarium oxysporum MYA3461 after 48 hrs by two fold serial dilution method; assay type: functional; conditions: MYA3461, 48 h; in short: as §2
Candida albicans [16] = test: Antifungal activity against Candida albicans ATCC90028 after 24 hrs by two fold serial dilution method; assay type: functional; conditions: ATCC90028, 24 h; in short: as §1
Candida albicans [17] = test: Synergistic antifungal activity against drug resistant Candida albicans DF2672R after 24 hrs in presence of miconazole by checkerboard assay; assay type: functional
In short: (§3)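 Checkerboard combination of each compound with a second antifungal, following a previously reported procedure. FIC = MIC of A in combination/MIC of A alone + MIC of B in combination/MIC of B alone.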

Candida albicans [18] = test: Ratio of MIC against drug resistant Candida albicans DF2672R measured after 30 passages to MIC against drug resistant Candida albicans DF2672R measured before 30 passages by two fold serial dilution method; assay type: functional
In short: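 Serial passage: cells from duplicate tubes at 0.5× MIC adjusted to ~5×10^3 CFU/mL and used as the inoculum for the next broth microdilution MIC, 24 h at 35 °C. Repeated for 27–30 passages, with biological replicates.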

Candida albicans [19] = test: Synergistic antifungal activity against drug resistant Candida albicans DF2672R after 24 hrs in presence of terbinafine by checkerboard assay; assay type: functional; in short: as §3
Lipid bilayer [20] = test: Induction of membrane permiablization in calcein loaded DOPC/DOPE/PI large unilamellar vesicles assessed as calcein leakage at 1:4 compound to lipid ratio after 1 to 2 hrs by fluorescence assay relative to control
In short: (§4)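 LUVs (DOPC/DOPE/PI 2:1:1 with 15 wt % ergosterol, about 100 nm) made by film hydration and extrusion, loaded with 80 mM calcein in HEPES buffer pH 7.4. Free dye removed by G-50 column. Compound added in 0.5% DMF at 50 μM final phospholipid. Emission read at 520 nm (excitation 490 nm); leakage normalized to 1% Triton X-100.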

[21] = Selectivity index, ratio of HC50 for New Zealand white rabbit RBC to MIC for Candida albicans ATCC 10231
Staphylococcus aureus [22] = test: Antibacterial activity against methicillin resistant Staphylococcus aureus DM21455 by two fold serial dilution method; assay type: functional
In short: (§5)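 Broth microdilution per CLSI guidelines with minor modifications, run in Mueller−Hinton broth; MIC is the lowest concentration giving no visible growth.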

Candida albicans [23] = test: Synergistic antifungal activity against drug resistant Candida albicans DF2672R after 24 hrs in presence of amphotericin B by checkerboard assay; assay type: functional; in short: as §3
Bacillus cereus = test: Antibacterial activity against Bacillus cereus ATCC11778 by two fold serial dilution method; assay type: functional
In short: (§6)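 Broth microdilution (CLSI, minor modifications) in Sabouraud dextrose, Mueller−Hinton or RPMI 1640 broth; two-fold serial dilutions of compound from stock to final 100 to 0.78 μg/mL. MIC taken as lowest concentration giving no visible growth.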

Candida albicans [24] = test: Induction of membrane permiablization in drug resistant Candida albicans DF2672R at 4 times MIC after 1 to 2 hrs by SYTOX green dye based spectrofluorometric assay; assay type: functional
In short: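 Overnight cultures washed and resuspended in PBS at OD600 0.2, then loaded with 0.3 μM SYTOX Green in the dark. After the signal stabilised, compound in PBS/DMF was added (final DMF 0.5%; 0.5% DMF as control). Fluorescence (ex 504/em 523 nm) followed continuously for 1–2 h; biological replicates.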

Candida albicans [25] = test: Synergistic antifungal activity against drug resistant Candida albicans DF2672R after 24 hrs in presence of itraconazole by checkerboard assay; assay type: functional; in short: as §3
Lipid bilayer [26] = test: Induction of membrane permiablization in calcein loaded DOPC/DOPE/PI large unilamellar vesicles assessed as calcein leakage at 1:8 compound to lipid ratio after 1 to 2 hrs by […] fluorescence assay relative to control; in short: as §4
Klebsiella pneumoniae = test: Antibacterial activity against Klebsiella pneumoniae DM4299 by two fold serial dilution method; assay type: functional; in short: as §6
Candida albicans [27] = test: Fungicidal activity against drug resistant Candida albicans DF2672R after 0.5 to 24 hrs by time kill assay; assay type: functional
In short: (§7)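 Cells at 10^5–10^6 CFU/mL exposed to 1×, 2×, 4× or 8× MIC at 35 °C. Samples taken at 0.5, 1, 2, 4, 8 and 24 h, serially diluted in PBS and plated on SDA. CFU counted after 24 h at 35 °C; biological replicates.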

Staphylococcus aureus [28] = test: Antibacterial activity against methicillin resistant Staphylococcus aureus DM9808R by two fold serial dilution method; assay type: functional; in short: as §5
Candida albicans [29] = test: Fungicidal activity against drug resistant Candida albicans DF2672R at 8 times MIC after 4 hrs by time kill assay relative to control; assay type: functional; in short: as §7
Pseudomonas aeruginosa = test: Antibacterial activity against Pseudomonas aeruginosa DM23155 by two fold serial dilution method; assay type: functional; in short: as §6
Staphylococcus aureus [30] = test: Antibacterial activity against Staphylococcus aureus DM4001R by two fold serial dilution method; assay type: functional; in short: as §6
[31] = Cytotoxicity against human corneal fibroblasts assessed as cell viability up to 100 uM after 4 hrs by LDH assay relative to control; assay type: cell-based, Corneal fibroblast; conditions: read-out: Activity
In short: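 LDH release assay on human corneal fibroblasts seeded at 10000 cells per well, exposed to a range of compound concentrations up to 100 μM. 1% Triton X-100 served as positive control and 0.5% DMSO as negative control; biological replicates.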

Candida albicans [32] = test: Synergistic antifungal activity against drug resistant Candida albicans DF2672R after 24 hrs in presence of posaconazole by checkerboard assay; assay type: functional; in short: as §3
Candida albicans [33] = test: Synergistic antifungal activity against drug resistant Candida albicans DF2672R after 24 hrs in presence of natamycin by checkerboard assay; assay type: functional; in short: as §3

Row | Structure (SMILES) | MIC (Candida albicans [1]) [µg/mL] | MIC (Fusarium solani [2]) [µg/mL] | MIC (Aspergillus fumigatus [3]) [µg/mL] | MIC (Aspergillus flavus [4]) [µg/mL] | MIC (Aspergillus fumigatus [5]) [µg/mL] | MIC (Candida albicans [6]) [µg/mL] | MIC (Candida albicans [7]) [µg/mL] | MIC (Candida albicans [8]) [µg/mL] | MIC (Fusarium solani [9]) [µg/mL] | MIC (Aspergillus brasiliensis) [µg/mL] | MIC (Fusarium solani [10]) [µg/mL] | MIC (Aspergillus flavus [11]) [µg/mL] | MIC (Fusarium solani [12]) [µg/mL] | MIC (Candida albicans [13]) [µg/mL] | MIC (Fusarium oxysporum [14]) [µg/mL] | MIC (Fusarium oxysporum [15]) [µg/mL] | MIC (Candida albicans [16]) [µg/mL] | also measured
1 | CC[C@H](C)C[C@H](C)CCCCCCCCC(=O)N[C@H]1C[C@@H](O)[C@@H](NCCN)NC(=O)[C@@H]2[C@@H](O)CCN2C(=O)[C@H]([C@H](O)CCN)NC(=O)[C@H]([C@H](O)[C@@H](O)c2ccc(O)cc2)NC(=O)[C@@H]2C[C@@H](O)CN2C(=O)[C@H]([C@@H](C)O)NC1=O [CASPOFUNGIN] | 0.2 (≈ 0.183 µM) | > 50 | > 50 | > 50 | > 50 | 0.1 (≈ 0.0915 µM) | 0.2 (≈ 0.183 µM) | 0.2 (≈ 0.183 µM) | > 50 | > 50 | > 50 | > 50 | > 50 | 0.2 (≈ 0.183 µM) | > 50 | > 50 | 0.1 (≈ 0.0915 µM) | –
2 | CCCCN(CCCC)CC(O)COc1cc2oc3cc(OCC(O)CN(CCCC)CCCC)c(OC)c(CC=C(C)C)c3c(=O)c2c(O)c1CC=C(C)C (centres undefined) | 3.13 (≈ 4.01 µM) | 3.13 (≈ 4.01 µM) | 12.5 (≈ 16 µM) | 12.5 (≈ 16 µM) | 6.25 (≈ 8 µM) | 3.13 (≈ 4.01 µM) | 3.13 (≈ 4.01 µM) | 3.13 (≈ 4.01 µM) | 6.25 (≈ 8 µM) | 3.13 (≈ 4.01 µM) | 6.25 (≈ 8 µM) | 12.5 (≈ 16 µM) | 6.25 (≈ 8 µM) | 3.13 (≈ 4.01 µM) | 6.25 (≈ 8 µM) | 3.13 (≈ 4.01 µM) | 3.13 (≈ 4.01 µM) | fractional inhibitory concentration index (FICI) (Candida albicans [17]): 0.81; Ratio (Candida albicans [18]): 2; fractional inhibitory concentration index (FICI) (Candida albicans [19]): 0.29; Activity (Lipid bilayer [20]): 55.4%; Selectivity Index [21]: > 128; MIC (Staphylococcus aureus [22]): > 50 µg/mL; fractional inhibitory concentration index (FICI) (Candida albicans [23]): 0.64; MIC (Bacillus cereus): > 50 µg/mL; Activity (Candida albicans [24]): Active; fractional inhibitory concentration index (FICI) (Candida albicans [25]): 0.63; Activity (Lipid bilayer [26]): 25.8%; MIC (Klebsiella pneumoniae): > 50 µg/mL; Activity (Candida albicans [27]): Dose-dependent effect; MIC (Staphylococcus aureus [28]): > 50 µg/mL; Activity (Candida albicans [29]): 99.9%; MIC (Pseudomonas aeruginosa): > 50 µg/mL; MIC (Staphylococcus aureus [30]): > 50 µg/mL; viability at 4 h [31]: > 99%; fractional inhibitory concentration index (FICI) (Candida albicans [32]): 0.91; fractional inhibitory concentration index (FICI) (Candida albicans [33]): 0.91
